One data set relates to Leishmania donovani. Briefly: Antileishmanial activity against Leishmania donovani MHOM/ET/67/L82 amastigotes assessed as growth inhibition incubated for 70 hrs by resazurin based inverted microscopic analysis. It counts as functional, organism-based. The procedure, abridged:
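Axenic L. donovani amastigotes (MHOM/ET/67/L82); racemates tested unless stated; miltefosine as positive control. Some values come from a separate run and were rescaled by that run's relative miltefosine IC50.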

A further data set has as its system L6. Briefly: Cytotoxicity against rat L6 cells assessed as reduction in cell viability incubated for 70 hrs by resazurin staining based inverted microscopic analysis. Conditions: L6, 70 h. Put shortly: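 Rat L-6 skeletal myoblast line; racemates tested unless stated.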
Data set [1] can be described thus: Selectivity index, ratio of IC50 for cytotoxicity against rat L6 cells to IC50 for antileishmanial activity against Leishmania donovani MHOM/ET/67/L82 amastigotes. It counts as toxicity, cell-based. Conditions: for selectivity ratio: read-out: Ratio IC50.
[2] abbreviates: Leishmania donovani, MHOM/ET/67/L82, 70 h.

Regarding `CC(C)OC(=O)/C=C/c1cc(O)c2c(c1)[C@@H](C(=O)OC(C)C)[C@H](c1ccc(O)c(O)c1)O2`, the IC50 stood at 0.65 µM in the data set on Leishmania donovani (setting [2]) and 10.6 µM in the data set on L6. The selectivity ratio in data set [1] worked out at 16.4.
For the molecule `CC(C)OC(=O)/C=C/c1cc(O)c2c(c1)[C@H](C(=O)OC(C)C)[C@@H](c1ccc(O)c(O)c1)O2`, in the data set on Leishmania donovani, the IC50 was 0.53 µM. In data set [1], the “Ratio IC50” value is reported as 19.3.
Turning to `COC(=O)/C=C/c1cc(O)c2c(c1)[C@H](C(=O)OC)[C@@H](c1ccc(O)c(O)c1)O2` (racemic), the IC50 with Leishmania donovani (setting [2]) came out at 12.6 µM; in the data set on L6 it was 0.37 µM. For the same molecule, in data set [1], the selectivity ratio stood at 0.03.
The like results for `COC(=O)/C=C/c1ccc2c(c1)[C@H](C(=O)OC)[C@@H](c1ccc(O)cc1)O2` (racemic) were, in that order, 7.84 µM, 23.2 µM and 3.
The like results for `COc1cc([C@H]2Oc3c(OC)cc(/C=C/CO)cc3[C@@H]2CO)ccc1O` (racemic) were, in that order, 160 µM, 74.2 µM and 0.5.
The like results for `COC(=O)/C=C/c1cc(OC)c2c(c1)[C@H](C(=O)OC)[C@@H](c1ccc(O)c(OC)c1)O2` (racemic) were, in that order, 10.6 µM, 2.43 µM and 0.2.
For `CC(C)NC(=O)/C=C/c1cc(O)c2c(c1)[C@H](C(=O)NC(C)C)[C@@H](c1ccc(O)c(O)c1)O2` (racemic), the IC50 was 82.3 µM with Leishmania donovani (setting [2]) and 55.5 µM in the data set on L6. In addition, the selectivity ratio in data set [1] is 0.7.
The like results for `OC[C@H]1c2ccccc2O[C@@H]1c1ccc(O)cc1` (racemic) were, in that order, 158 µM, 217 µM and 1.4.
As to `COc1cc([C@H]2Oc3c(OC)cc(/C=C/C(=O)OC(C)C)cc3[C@@H]2C(=O)OC(C)C)ccc1O` (racemic), the IC50 amounted to 3.95 µM in the data set on Leishmania donovani (setting [2]) and 10.3 µM in the data set with L6. In data set [1], the selectivity ratio stood at 2.6.
For `CC(C)(C)OC(=O)/C=C/c1cc(F)c2c(c1)[C@H](C(=O)OC(C)(C)C)[C@@H](c1ccc(O)c(F)c1)O2` (racemic), in that order: 1.97 µM, 9.22 µM and 4.7.
In the case of `CC(C)(C)CC(=O)/C=C/c1cc(O)c2c(c1)[C@H](C(=O)CC(C)(C)C)[C@@H](c1ccc(O)c(O)c1)O2` (racemic), the figures for the IC50 with Leishmania donovani (setting [2]) and with L6 were 3.42 µM and 2.45 µM, respectively. Further, in data set [1], the selectivity ratio is 0.7.
For `CCCCOC(=O)/C=C/c1cc(OC)c2c(c1)[C@H](C(=O)OCCCC)[C@@H](c1ccc(O)c(OC)c1)O2` (racemic), in that order: 3.11 µM, 8.18 µM and 2.6.
Regarding `COc1cc([C@H]2Oc3c(OC)cc(/C=C/C(=O)NC(C)C)cc3[C@@H]2C(=O)NC(C)C)ccc1O` (racemic), the IC50 with Leishmania donovani (setting [2]) was 53.6 µM; in the data set on L6, 77.2 µM. Besides, in data set [1], the selectivity ratio stood at 1.4.
Regarding `CC(C)(C)OC(=O)/C=C/c1cc(O)c2c(c1)[C@H](C(=O)OC(C)(C)C)[C@@H](c1ccc(O)c(O)c1)O2` (racemic), the figures for the IC50 in the data set with Leishmania donovani (setting [2]) and in the data set on L6 were 1.66 µM and 9.05 µM, respectively. The selectivity ratio in data set [1] came out at 5.5.
Take `COc1cc([C@H]2Oc3ccc(Br)cc3[C@@H]2C)ccc1O` (racemic): the IC50 was 24.8 µM with Leishmania donovani (setting [2]) and 13.1 µM with L6. In addition, the selectivity ratio in data set [1] was 0.5.
Take `COc1ccc([C@H]2Oc3ccc(C=O)cc3[C@@H]2C)cc1` (racemic): the IC50 in the data set on Leishmania donovani (setting [2]) was determined as 30.5 µM; in the data set with L6, 43.8 µM. Besides, in data set [1], the selectivity ratio was 1.4.
`CCOC(=O)/C=C/c1ccc2c(c1)[C@H](C(=O)OCC)[C@@H](c1ccc(O)cc1)O2` (racemic): the IC50 with Leishmania donovani (setting [2]) came out at 7.45 µM; with L6 it was 26.3 µM. Moreover, in data set [1], the selectivity ratio came to 3.5.
The like results for `CC(=O)OC[C@H]1c2cc(Br)ccc2O[C@@H]1c1ccc(O)cc1` (racemic) were, in that order, 13.7 µM, 55.5 µM and 4.
As for `CCOC(=O)/C=C/c1cc(O)c2c(c1)[C@H](C(=O)OCC)[C@@H](c1ccc(O)c(O)c1)O2` (racemic), the IC50 in the data set on Leishmania donovani (setting [2]) was 3.87 µM; in the data set with L6 it was 9.99 µM. In addition, the selectivity ratio in data set [1] was 2.6.
For `COc1ccc([C@H]2Oc3ccccc3[C@@H]2COC(C)=O)cc1` (racemic), in that order: 58.4 µM, 43.9 µM and 0.8.
For `COc1cc([C@H]2Oc3c(OC)cc(/C=C/C(=O)NCCO)cc3[C@@H]2C(=O)NCCO)ccc1O` (racemic), in that order: 212 µM, 212 µM and 1.
For `CC(C)CC(=O)/C=C/c1cc(O)c2c(c1)[C@H](C(=O)CC(C)C)[C@@H](c1ccc(O)c(O)c1)O2` (racemic), in that order: 4.42 µM, 5 µM and 1.1.
As to `CC(C)OC(=O)/C=C/c1ccc2c(c1)[C@H](C(=O)OC(C)C)[C@@H](c1ccc(O)cc1)O2` (racemic), the IC50 in the data set with Leishmania donovani (setting [2]) came out at 4.21 µM; in the data set on L6, 14.3 µM. In data set [1], the selectivity ratio amounted to 3.4.
For `CC(C)(C)OC(=O)/C=C/c1ccc2c(c1)[C@H](C(=O)OC(C)(C)C)[C@@H](c1ccc(O)cc1)O2` (racemic), the IC50 with Leishmania donovani (setting [2]) was 6.07 µM; in the data set on L6 it was 13.3 µM. Further, the selectivity ratio in data set [1] was found to be 2.2.
The like results for `CCCCOC(=O)/C=C/c1cc(O)c2c(c1)[C@H](C(=O)OCCCC)[C@@H](c1ccc(O)c(O)c1)O2` (racemic) were, in that order, 1.66 µM, 9.34 µM and 5.6.
Turning to `CCCNC(=O)/C=C/c1cc(OC)c2c(c1)[C@H](C(=O)NCCC)[C@@H](c1ccc(O)c(OC)c1)O2` (racemic), the IC50 worked out at 8.88 µM in the data set with Leishmania donovani (setting [2]) and 73.8 µM in the data set with L6. The selectivity ratio in data set [1] was found to be 8.3.
For `COc1cc([C@H]2Oc3ccccc3[C@@H]2C)ccc1O` (racemic), the IC50 is 59 µM in the data set on Leishmania donovani (setting [2]) and 84.4 µM with L6. Also, in data set [1], the selectivity ratio amounted to 1.4.
`COc1ccc([C@H]2Oc3ccccc3[C@@H]2CO)cc1OC` (racemic): the results for the IC50 with Leishmania donovani (setting [2]) and in the data set on L6 were 136 µM and 53.7 µM, respectively. For the same molecule, the selectivity ratio in data set [1] stood at 0.4.
`CCCCCCCCOC(=O)/C=C/c1cc(O)c2c(c1)[C@H](C(=O)OCCCCCCCC)[C@@H](c1ccc(O)c(O)c1)O2` (racemic): the IC50 with Leishmania donovani (setting [2]) was found to be 23.5 µM; in the data set on L6, 19.1 µM. In data set [1], the selectivity ratio was determined as 0.8.
Consider `COc1ccc([C@H]2Oc3ccccc3[C@@H]2C)cc1` (racemic), for which the IC50 amounted to 99.9 µM with Leishmania donovani (setting [2]) and 154 µM in the data set with L6. For the same molecule, in data set [1], the selectivity ratio was 1.6.
For `OC[C@H]1c2cc(Br)ccc2O[C@@H]1c1ccc(O)cc1` (racemic), in that order: 18.8 µM, 22 µM and 1.2.
The like results for `COc1cc([C@H]2Oc3c(OC)cc(/C=C/C(=O)O)cc3[C@@H]2C(=O)O)ccc1O` (racemic) were, in that order, 6.89 µM, 259 µM and 37.6.
`CCOC(=O)/C=C/c1cc(OC)c2c(c1)[C@H](C(=O)OCC)[C@@H](c1ccc(O)c(OC)c1)O2` (racemic): the IC50 in the data set with Leishmania donovani (setting [2]) was 9.1 µM; in the data set on L6, 4.42 µM. Besides, in data set [1], the selectivity ratio was 0.5.
The like results for `COc1cc([C@H]2Oc3ccc(Br)cc3[C@@H]2CO)ccc1O` (racemic) were, in that order, 30.5 µM, 32.3 µM and 1.1.
For the molecule `COc1cc([C@H]2Oc3ccccc3[C@@H]2CO)ccc1O` (racemic), the IC50 with Leishmania donovani (setting [2]) was found to be 185 µM; in the data set on L6, 58 µM. Also, in data set [1], the selectivity ratio worked out at 0.3.
For `COc1cc([C@H]2Oc3c(OC)cc(/C=C/C(=O)OC(C)(C)C)cc3[C@@H]2C(=O)OC(C)(C)C)ccc1O` (racemic), in that order: 2.1 µM, 11.4 µM and 5.4.
As for `CCCCOC(=O)/C=C/c1ccc2c(c1)[C@H](C(=O)OCCCC)[C@@H](c1ccc(O)cc1)O2` (racemic), the results for the IC50 with Leishmania donovani (setting [2]) and in the data set with L6 were 10.8 µM and 14.3 µM, respectively. In addition, in data set [1], the selectivity ratio was 1.3.
As for `COc1ccc([C@H]2Oc3ccc(Br)cc3[C@@H]2C)cc1` (racemic), the concentration for half-maximal inhibition (IC50) was 31.8 µM in the data set on Leishmania donovani (setting [2]) and 60.3 µM in the data set on L6. For the same molecule, the selectivity ratio in data set [1] is 1.9.
As for `COc1ccc([C@H]2Oc3ccc(Br)cc3[C@@H]2CO)cc1OC` (racemic), the IC50 with Leishmania donovani (setting [2]) was determined as 33.8 µM; in the data set with L6 it was 21.2 µM. Besides, in data set [1], the selectivity ratio amounted to 0.6.
The like results for `OC[C@H]1c2ccccc2O[C@@H]1c1ccccc1Br` (racemic) were, in that order, 21.7 µM, 25.4 µM and 1.2.
The like results for `COc1ccc([C@H]2Oc3ccccc3[C@@H]2CO)cc1` (racemic) were, in that order, 70.3 µM, 43.6 µM and 0.6.
Take `C=CCOC(=O)/C=C/c1cc(O)c2c(c1)[C@H](C(=O)OCC=C)[C@@H](c1ccc(O)c(O)c1)O2` (racemic): the half-maximal inhibitory concentration (IC50) in the data set with Leishmania donovani (setting [2]) was determined as 6.32 µM; in the data set with L6 it was 6.41 µM. Besides, the selectivity ratio in data set [1] was 1.
The like results for `COc1cc([C@H]2Oc3c(OC)cc(/C=C/C(=O)CC(C)C)cc3[C@@H]2C(=O)CC(C)C)ccc1O` (racemic) were, in that order, 3.81 µM, 5.29 µM and 1.4.
Turning to `COc1ccc([C@H]2Oc3ccc(/C=C/C(C)=O)cc3[C@@H]2C)cc1` (racemic), the IC50 was determined as 17.4 µM with Leishmania donovani (setting [2]) and 9.35 µM in the data set with L6. In addition, the selectivity ratio in data set [1] was determined as 0.5.
For `CCCCCCCCCCCCCCCCOP(=O)([O-])OCC[N+](C)(C)C` [MILTEFOSINE], the IC50 in the data set with Leishmania donovani (setting [2]) stood at 0.77 µM.
